Reference: ChEMBL document CHEMBL3425449, “Identification of MK-8133: An orexin-2 selective receptor antagonist with favorable development properties” (Bioorg Med Chem Lett, 2015)
≈ marks a conversion by molar mass, not a printed value. Calls of active or inactive are those of the source. The rule behind the calls is not given here.

How the values were obtained:
[1] = molecular target: T1, Orexin/Hypocretin receptor type 1 (Homo sapiens, UniProt O43613); assay: Antagonist activity against human OX1R expressed in CHOK1 cells assessed as inhibition of orexin A-induced […] Ca2+ mobilization by FLIPR assay; format: functional, cell-based, CHO-K1
T1 sequence (O43613 whole entry): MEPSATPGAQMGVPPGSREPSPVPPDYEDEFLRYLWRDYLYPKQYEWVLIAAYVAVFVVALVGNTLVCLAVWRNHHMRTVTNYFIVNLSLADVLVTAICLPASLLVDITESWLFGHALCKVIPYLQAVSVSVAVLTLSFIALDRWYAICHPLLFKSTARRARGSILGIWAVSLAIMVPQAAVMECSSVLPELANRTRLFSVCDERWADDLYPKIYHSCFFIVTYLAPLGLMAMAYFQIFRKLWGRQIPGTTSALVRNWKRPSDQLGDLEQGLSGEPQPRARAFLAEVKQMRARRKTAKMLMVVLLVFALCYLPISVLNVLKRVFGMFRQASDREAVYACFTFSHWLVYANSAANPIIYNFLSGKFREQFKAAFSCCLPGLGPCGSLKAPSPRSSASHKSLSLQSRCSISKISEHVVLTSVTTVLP
Summary of the method: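 Cell-based FLIPR assay measuring Ca2+ flux as the functional read-out of orexin receptor antagonism. Target is the human orexin receptor expressed in CHO-K1 cells.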

CHO-K1 = assay: Selectivity index, ratio of IC50 for human OX1R expressed in CHOK1 cells to IC50 for human OX2R expressed in CHOK1 cells by FLIPR assay; format: cell-based
Summary of the method: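 Ratio of OX1R FLIPR IC50 to OX2R FLIPR IC50. Both come from Ca2+-flux assays on human orexin receptors expressed in CHO-K1 cells, each averaged over n ≥ 2 experiments.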

[2] = Intrinsic clearance in human microsomes; format: ADME, Microsome
[3] = Solubility of the compound at pH 7; format: physicochemical; conditions: buffer, read-out: solubility
[4] = Lipophilicity, log D of the compound by HPLC method; format: physicochemical; conditions: read-out: logD
[5] = Oral bioavailability in Wistar Han rat at 10 mg/kg; format: ADME, organism-based; conditions: in vivo
Summary of the method: (§1)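 Pharmacokinetics in Wistar Han rats (n = 2) after intravenous and oral dosing. Oral dose was 10 mg/kg in PEG400:Tween80/water 40:10:50. IV dose was 2 mg/kg in DMSO/PEG400/water 20:60:20.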

[6] = Half life in Wistar Han rat at 10 mg/kg, po or 2 mg/kg, iv; format: ADME, organism-based; conditions: in vivo; summary of the method: as §1
[7] = Clearance in Wistar Han rat at 10 mg/kg, po or 2 mg/kg, iv; format: ADME, organism-based; conditions: in vivo; summary of the method: as §1
[8] = Volume of distribution at steady state in Wistar Han rat at 10 mg/kg, po or 2 mg/kg, iv; format: ADME, organism-based; conditions: in vivo, read-out: Vdss; summary of the method: as §1
[9] = Oral bioavailability in dog at 10 mg/kg; format: ADME, organism-based, Canis lupus familiaris; conditions: in vivo
Summary of the method: (§2)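 Dog pharmacokinetics determined after intravenous and oral administration.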

[10] = Half life in dog at 10 mg/kg, po or 2 mg/kg, iv; format: ADME, organism-based, Canis lupus familiaris; conditions: in vivo; summary of the method: as §2
[11] = Clearance in dog at 10 mg/kg, po or 2 mg/kg, iv; format: ADME, organism-based, Canis lupus familiaris; conditions: in vivo; summary of the method: as §2
[12] = Volume of distribution at steady state in dog at 10 mg/kg, po or 2 mg/kg, iv; format: ADME, organism-based, Canis lupus familiaris; conditions: in vivo, read-out: Vdss; summary of the method: as §2
[13] = Unbound fraction in human plasma at 1 uM; format: ADME, cell-free
Summary of the method: (§3)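 Plasma protein binding measured at a compound concentration of 1 µM. Reported as percent unbound fraction in human, rat, dog and monkey plasma.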

[14] = Unbound fraction in rat plasma at 1 uM; format: ADME, cell-free; summary of the method: as §3
[15] = Unbound fraction in dog plasma at 1 uM; format: ADME, cell-free, Canis lupus familiaris; summary of the method: as §3
[16] = Unbound fraction in monkey plasma at 1 uM; format: ADME, cell-free, Macaca mulatta; conditions: rhesus monkey; summary of the method: as §3
[17] = Permeability in pig LLC-PK1 cells; format: ADME, cell-based, Sus scrofa; conditions: read-out: permeability
Summary of the method: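 Passive permeability measured in LLC-PK1 cells and expressed in cm/s.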

P-gp [18] = assay: Substrate activity at rat P-gp assessed as efflux ratio in cell based assay; format: ADME; conditions: not told
P-gp [19] = assay: Substrate activity at human P-gp assessed as efflux ratio in cell based assay; format: ADME; conditions: not told
[20] = Ratio of drug level in CSF to plasma in rat; format: ADME; conditions: CSF and plasma
Homo sapiens = organism: Homo sapiens; assay: Inhibition of CYP450 (unknown origin)
[21] = Induction of CYP450 (unknown origin); format: ADME; conditions: human
[22] = Solubility of the compound at pH 7.4; format: physicochemical; conditions: buffer
Mus musculus [23] = assay: Sleep promoting activity in mouse assessed as reduction of active wake at 30 mg/kg, po dosed for 5 consecutive days measured after 1 hr; format: functional, organism-based; parameters: dose 30 mg/kg
Summary of the method: (§4)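 Sleep architecture recorded in ambulatory mice (wild-type N = 7; OX2R KO N = 6) implanted with radio-telemetry transmitters for ECoG and EMG. Compound given at 30 mg/kg po; vehicle was 20% Vitamin E TPGS po. Balanced cross-over design over 5 consecutive treatment days. Read-out is mean within-subject change versus vehicle in active wake, SWS and REM.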

Mus musculus [24] = assay: Sleep promoting activity in mouse assessed as increase in slow wave sleep at 30 mg/kg, po dosed for 5 consecutive days measured after 1 hr; format: functional, organism-based; parameters: dose 30 mg/kg; summary of the method: as §4
Mus musculus [25] = assay: Sleep promoting activity in mouse assessed as effect on REM sleep at 30 mg/kg, po dosed for 5 consecutive days measured after 1 hr; format: functional, organism-based; parameters: dose 30 mg/kg; summary of the method: as §4
Mus musculus [26] = assay: Sleep promoting activity in OX2R knock out mouse with targeted disruption of the Hcrtr2 gene assessed as effect on active wake at 30 mg/kg, po dosed for 5 consecutive days measured after 1 hr; format: functional, organism-based; parameters: dose 30 mg/kg; summary of the method: as §4
Mus musculus [27] = assay: Sleep promoting activity in OX2R knock out mouse with targeted disruption of the Hcrtr2 gene assessed as effect on slow wave sleep at 30 mg/kg, po dosed for 5 consecutive days measured after 1 hr; format: functional, organism-based; parameters: dose 30 mg/kg; summary of the method: as §4
Mus musculus [28] = assay: Sleep promoting activity in OX2R knock out mouse with targeted disruption of the Hcrtr2 gene assessed as effect on REM sleep at 30 mg/kg, po dosed for 5 consecutive days measured after 1 hr; format: functional, organism-based; parameters: dose 30 mg/kg; summary of the method: as §4
Rattus norvegicus [29] = assay: Sleep promoting activity in rat assessed as reduction of active wake at 1 and 3 mg/kg, po dosed for 3 consecutive days measured after 2 hrs; format: functional, organism-based; parameters: dose 3 mg/kg
Summary of the method: (§5)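 Rats implanted with radio-telemetry ECoG/EMG transmitters and recorded while ambulatory. Dosed at 1 and 3 mg/kg po or with vehicle (20% Vitamin E TPGS) in a balanced cross-over over 3 consecutive days. Active wake, SWS and REM were scored in the 2 h after dosing as within-subject change versus vehicle.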

Rattus norvegicus [30] = assay: Sleep promoting activity in rat assessed as increase in slow wave sleep at 1 and 3 mg/kg, po dosed for 3 consecutive days measured after 2 hrs; format: functional, organism-based; parameters: dose 3 mg/kg; summary of the method: as §5
Rattus norvegicus [31] = assay: Sleep promoting activity in rat assessed as increase in REM sleep at 1 and 3 mg/kg, po dosed for 3 consecutive days measured after 2 hrs; format: functional, organism-based; parameters: dose 3 mg/kg; summary of the method: as §5
Canis familiaris [32] = assay: Sleep promoting activity in beagle dog assessed as reduction of active wake at 0.01 and 0.05 mg/kg, po dosed for 5 consecutive days; format: functional, organism-based; parameters: dose 0.05 mg/kg; conditions: Canis lupus familiaris
Summary of the method: (§6)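 Beagles implanted with radio-telemetry ECoG/EMG transmitters received 0.01 and 0.05 mg/kg po or vehicle (20% Vitamin E TPGS). Balanced cross-over design over 5 consecutive days. Active wake, NREM I, NREM II (including delta sleep) and REM were scored as mean within-subject change versus vehicle.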

Canis familiaris [33] = assay: Sleep promoting activity in beagle dog assessed as increase in non-REM NREM1 sleep at 0.01 and 0.05 mg/kg, po dosed for 5 consecutive days; format: functional, organism-based; parameters: dose 0.05 mg/kg; conditions: Canis lupus familiaris; summary of the method: as §6
Canis familiaris [34] = assay: Sleep promoting activity in beagle dog assessed as increase in REM2 sleep at 0.01 and 0.05 mg/kg, po dosed for 5 consecutive days; format: functional, organism-based; parameters: dose 0.05 mg/kg; conditions: Canis lupus familiaris, in the assay text read “NREM2 sleep” for “REM2 sleep”; summary of the method: as §6
Canis familiaris [35] = assay: Sleep promoting activity in beagle dog assessed as increase in delta sleep at 0.01 and 0.05 mg/kg, po dosed for 5 consecutive days; format: functional, organism-based; parameters: dose 0.05 mg/kg; conditions: Canis lupus familiaris; summary of the method: as §6
Canis familiaris [36] = assay: Sleep promoting activity in beagle dog assessed as increase in REM sleep at 0.01 and 0.05 mg/kg, po dosed for 5 consecutive days; format: functional, organism-based; parameters: dose 0.05 mg/kg; conditions: Canis lupus familiaris; summary of the method: as §6

IC50 [1]: 4.9 µM
CLint scaled [2]: 17 mL/min/kg
solubility [3]: 183 µM (≈ 73.1 µg/mL)
logD [4]: 2.9
bioavailability [5]: 80%
half-life [6]: 4.3 h
clearance [7]: 37 mL/min/kg
Vd [8]: 1.3 L/kg
bioavailability [9]: 53%
half-life [10]: 0.8 h
clearance [11]: 15 mL/min/kg
Vd [12]: 0.97 L/kg
fraction unbound at 1 µM [13]: 0.028
fraction unbound at 1 µM [14]: 0.076
fraction unbound at 1 µM [15]: 0.166
fraction unbound at 1 µM [16]: 0.239
Papp [17]: 33 ×10⁻⁶ cm/s
efflux ratio (P-gp [18]): 2.3
efflux ratio (P-gp [19]): 0.7
Kp [20]: 0.1
inhibition (Homo sapiens): inactive
Activity [21]: Not Active
solubility [22]: 250 µg/mL (≈ 626 µM)
SMILES: C[C@@H]1CC[C@@H](Oc2cc(C#N)ccn2)CN1C(=O)c1ccccc1-c1ncccn1
Ratio IC50 (CHO-K1): 174
Activity (Mus musculus [23]): Active
Activity (Mus musculus [24]): Active
Activity (Mus musculus [25]): inactive
Activity (Mus musculus [26]): inactive
Activity (Mus musculus [27]): inactive
Activity (Mus musculus [28]): inactive
Activity (Rattus norvegicus [29]): Active
Activity (Rattus norvegicus [30]): Active
Activity (Rattus norvegicus [31]): Active
Activity (Canis familiaris [32]): Dose-dependent effect
Activity (Canis familiaris [33]): Dose-dependent effect
Activity (Canis familiaris [34]): Dose-dependent effect
Activity (Canis familiaris [35]): Dose-dependent effect
Activity (Canis familiaris [36]): Active
